Laboratory results taken from PMC10731006 (Heliyon, 2023).
≈ marks a conversion by molar mass, not a printed value.

Key:
[1] = tested on: breast cancer (MCF7) cells; assay: MTT cytotoxicity assay, MCF7; assay type: cell-based, human; settings: for IC50: Homo sapiens, MCF7, 96 h, read-out: IC50 MCF-7; for SI MCF-7 (selectivity index): IC50 in HDF / IC50 in MCF-7, 96 h
Summary of the method: (§1)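 Cells were grown in RPMI 1640 with 10% FCS, 2 mM L-glutamine and 1% penicillin-streptomycin at 37 °C under 5% CO2. They were seeded at 1 × 10^4 cells/ml, left overnight to adhere, and exposed 96 h to test compound diluted in medium (six final levels, 1–600), with DMSO-matched and cisplatin controls. MTT at 5 mg/ml was added for 4 h, formazan dissolved in DMSO, and A540 read, in triplicate. IC50 was fitted from the data. SI = IC50 in HDF / IC50 in this line.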

B. subtilis (ATCC 6633) [2] = assay: Agar diffusion test, B. subtilis; assay type: cell-based; settings: Bacillus subtilis, ATCC6633, read-out: Zone of inhibition BS
[3] = tested on: human dermal fibroblast (HDF, human dermal cell line); assay: MTT cytotoxicity assay, normal cells; assay type: cell-based; settings: Homo sapiens, Fibroblast, 96 h, read-out: IC50 HDF
Summary of the method: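 Human dermal fibroblasts were maintained in DMEM with 10% FCS, 2 mM L-glutamine and 1% penicillin-streptomycin (37 °C, 5% CO2). They were seeded at 1 × 10^4 cells/ml, allowed to adhere overnight, then treated 96 h with serially diluted test compound (six final levels, 1–600) beside DMSO-matched vehicle and cisplatin controls. Then MTT 5 mg/ml was added for 4 h, formazan taken up in DMSO, and absorbance read at 540 nm, in triplicate. IC50 was fitted.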

B. subtilis (ATCC 6633) [4] = assay: Micro-broth dilution assay; assay type: cell-based; settings: Bacillus subtilis, ATCC6633, read-out: MIC BS
[5] = tested on: Bacillus cereus (ATCC 11778); assay: Agar diffusion test, B. cereus; assay type: cell-based; settings: ATCC11778, read-out: Zone of inhibition BC
[6] = tested on: Pseudomonas aeruginosa (ATCC 13048); assay: Micro-broth dilution assay; assay type: cell-based; settings: ATCC13048, read-out: MIC PA
[7] = tested on: Bacillus cereus (ATCC 11778); assay: Micro-broth dilution assay; assay type: cell-based; settings: ATCC11778, read-out: MIC BC
[8] = DPPH radical scavenging assay
[9] = tested on: non-small cell lung cancer (A549) cells; assay: MTT cytotoxicity assay, A549; assay type: cell-based, human; settings: for IC50: Homo sapiens, A549, 96 h, read-out: IC50 A549; for SI A549 (selectivity index): IC50 in HDF / IC50 in A549, 96 h
Summary of the method: as §1

[10] = tested on: Staphylococcus aureus (ATCC 10145); assay: Micro-broth dilution assay; assay type: cell-based; settings: ATCC10145, read-out: MIC SA
[11] = tested on: Escherichia coli (ATCC 25922); assay: Micro-broth dilution assay; assay type: cell-based; settings: ATCC25922, read-out: MIC EC
[12] = ABTS radical scavenging assay
[13] = tested on: glioblastoma (U-87 MG) cells; assay: MTT cytotoxicity assay, U-87 MG; assay type: cell-based, human; settings: for IC50: Homo sapiens, U-87 MG, 96 h, read-out: IC50 U87; for SI U87 (selectivity index): IC50 in HDF / IC50 in U87, 96 h
Summary of the method: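 U-87 MG cells were cultured in DMEM with 10% FCS, 2 mM L-glutamine and 1% penicillin-streptomycin at 37 °C, 5% CO2. Seeding was 1 × 10^4 cells/ml; after overnight adherence, test compound diluted in medium (six final levels, 1–600) was applied for 96 h alongside DMSO-matched and cisplatin controls. Read-out: MTT 5 mg/ml for 4 h, DMSO solubilisation, A540, in triplicate, IC50 fitted. SI = IC50 in HDF / IC50 in U87.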

[14] = tested on: cancer cell lines (U87, MCF-7 and A549) compared to normal cells (HDF); assay: MTT cytotoxicity, cancer cell lines compared to normal cells; assay type: cell-based, human; settings: 96 h treatment
Summary of the method: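 A549 and MCF7 grown in RPMI 1640, HDF and U87 in DMEM, each with 10% FCS, 2 mM L-glutamine, 1% pen-strep, 37 °C, 5% CO2. Cells at 1 × 10^4 cells/ml were adhered overnight, then exposed 96 h to test compound (final 1–600 […] in medium). Controls were blank, untreated, DMSO-matched and cisplatin (1–100 μM/mL). MTT 5 mg/ml for 4 h; DMSO-solubilised formazan read at 540 nm, triplicate. IC50 from curve fitting; selectivity index = HDF IC50 / cancer-line IC50.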

[15] = tested on: Gram-positive and Gram-negative bacterial test strains; assay: Antibacterial activity, whole panel of test strains; assay type: cell-based
Summary of the method: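 Disc diffusion followed CLSI (2012). Test compound at 10, 50 and 100 μg/disc was loaded on 6-mm blank filter discs laid on Mueller Hinton agar seeded at 10^6 cells/ml. Strains were S. aureus ATCC 10145, B. cereus ATCC 11778, B. subtilis ATCC 6633, P. aeruginosa ATCC 13048 and E. coli ATCC 25922. Inhibition zones were recorded.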

| SMILES | IC50 [1] [µM] | SI MCF-7 (selectivity index) [1] | IC50 [3] [µM] | MIC (B. subtilis (ATCC 6633) [4]) [µg/mL] | MIC [6] [µg/mL] | MIC [7] [µg/mL] | IC50 ± SD, DPPH [8] [µg/mL] | % inhibition ±SD, DPPH ([8]; 5 μg/ml) [%] | % inhibition ±SD, DPPH ([8]; 10 μg/ml) [%] | % inhibition ±SD, DPPH ([8]; 25 μg/ml) [%] | % inhibition ±SD, DPPH ([8]; 50 μg/ml) [%] | % inhibition ±SD, DPPH ([8]; 100 μg/ml) [%] | IC50 [9] [µM] | SI A549 (selectivity index) [9] | MIC [10] [µg/mL] | MIC [11] [µg/mL] | IC50 ± SD, ABTS [12] [µg/mL] | % inhibition ±SD, ABTS ([12]; 5 μg/ml) [%] | % inhibition ±SD, ABTS ([12]; 10 μg/ml) [%] | % inhibition ±SD, ABTS ([12]; 25 μg/ml) [%] | further results |
| --- | --- | --- | --- | --- | --- | --- | --- | --- | --- | --- | --- | --- | --- | --- | --- | --- | --- | --- | --- | --- | --- |
| COC(=O)c1cn(C2CC2)c2cc(N3CCN(C(=O)c4c(C)nnn4-c4ccc([N+](=O)[O-])cc4)CC3)c(F)cc2c1=O [Compound 6e, methyl 7-(4-(1-(4-nitrophenyl)-4-methyl-1H-1,2,3-triazole-5-carbonyl)piperazin-1-yl)-1-cyclopropyl-6-fluoro-4-oxo-1,4-dihydroquinoline-3-carboxylate] | 58.6 ± 5.9 | 1.4 | 83 ± 5.8 | > 500 | > 500 | > 500 | 18.5 ± 1.6 (≈ 32.1 µM) | 17.1 ± 0.6 | 33.8 ± 0.5 | 54.5 ± 0.4 | 60.7 ± 0.8 | 67.9 ± 0.6 | 79 ± 4.7 | 1.1 | > 500 | > 500 | 24.2 ± 1.0 (≈ 42 µM) | 14.9 ± 1.4 | 37.0 ± 0.2 | 50.3 ± 0.5 | zone of inhibition at 100 µg/disc (B. subtilis (ATCC 6633) [2]): 9.6 ± 0.6 mm; zone of inhibition at 300 µg/disc (B. subtilis (ATCC 6633) [2]): 13.1 ± 0.3 mm; zone of inhibition at 500 µg/disc (B. subtilis (ATCC 6633) [2]): 14.3 ± 0.6 mm; zone of inhibition at 100 µg/disc [5]: 10.3 ± 0.6 mm; zone of inhibition at 300 µg/disc [5]: 11.3 ± 0.6 mm; zone of inhibition at 500 µg/disc [5]: 13.3 ± 0.6 mm; % inhibition ±SD, ABTS ([12]; 50 μg/ml): 71.2 ± 0.2%; % inhibition ±SD, ABTS ([12]; 100 μg/ml): 74.3 ± 0.4%; IC50 [13]: 45 ± 7.1 µM; SI U87 (selectivity index) [13]: 1.8 |
| COC(=O)c1cn(C2CC2)c2cc(N3CCN(C(=O)c4c(C)nnn4-c4ccc(F)cc4)CC3)c(F)cc2c1=O [Compound 6f, methyl 7-(4-(1-(4-fluorophenyl)-4-methyl-1H-1,2,3-triazole-5-carbonyl)piperazin-1-yl)-1-cyclopropyl-6-fluoro-4-oxo-1,4-dihydroquinoline-3-carboxylate] | 10.6 ± 3 | 13.3 | 142 ± 4.1 | > 500 | > 500 | > 500 | 56.2 ± 2.1 (≈ 102 µM) | 10.6 ± 0.9 | 20.7 ± 0.8 | 39.5 ± 0.5 | 48.9 ± 0.4 | 66.9 ± 0.3 | 104 ± 4.5 | 1.4 | > 500 | > 500 | 39.2 ± 2.1 (≈ 71.5 µM) | 13.3 ± 0.6 | 29.7 ± 0.7 | 46.1 ± 0.1 | cytotoxic / anti-proliferative activity in words [14]: significant cytotoxic activity against only U-87 and MCF-7 cancer cell lines; antibacterial activity in words [15]: deprived of any antibacterial activity; % inhibition ±SD, ABTS ([12]; 50 μg/ml): 54.1 ± 0.7%; % inhibition ±SD, ABTS ([12]; 100 μg/ml): 64.2 ± 0.4%; IC50 [13]: 7.9 ± 2.3 µM; SI U87 (selectivity index) [13]: 18 |
| Cc1c(C)c2c(c(C)c1O)CCC(C)(C(=O)O)O2 (stereo not shown) [Trolox®, reference compound] | – | – | – | – | – | – | 5.2 ± 0.3 (≈ 20.8 µM) | – | – | – | – | – | – | – | – | – | 2.7 ± 0.2 (≈ 10.8 µM) | – | – | – | – |
